This note sets out measurements from ChEMBL document CHEMBL1932986, “Synthesis and in vitro antimycobacterial activity of compounds derived from (R)- and (S)-2-amino-1-butanol - The crucial role of the configuration” (Eur J Med Chem, 2012).

≈ marks a conversion by molar mass, not a printed value. Calls of active or inactive are those of the source. Bounds are passed on as bounds.

Common to all, as to format: functional
Experiment [1] deals with Micrococcus luteus. Kind of experiment: Antibacterial activity against Sarcina lutea ATCC 9341 at 50 mg/ml after 24 hrs by agar diffusion test. Conditions: for zone of inhibition at 50000 µg/mL: ATCC 9341, 24 h, read-out: DIZ. The method in brief: (§1)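 Agar diffusion: bacteria grown 24 h at 37 °C on nutrient agar. Wells in the agar are filled with […] of compound solution in DMSO at various concentrations. The diameter of the clear zone around the application point is measured. Bracketed values give the lowest concentration (mg/ml) that produces a zone >11 mm. A first screen is run at 50 mg/ml.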

In the next experiment the test system is Bacillus cereus. Kind of experiment: Antibacterial activity against Bacillus cereus ATCC 11778 at 50 mg/ml after 24 hrs by agar diffusion test. Conditions: for zone of inhibition at 50000 µg/mL: ATCC 11778, 24 h, read-out: DIZ. In short, it runs like this:
(§2)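 Agar diffusion: wells in agar filled with […] DMSO solution of compound at various concentrations; diameter of clear zone around application point measured. Bacteria grown 24 h at 37 °C on nutrient agar. Compounds first screened at 50 mg/ml; those active then tested at lower concentrations. Bracketed value = lowest concentration (mg/ml) giving zone >11 mm, reported only if activity retained at ≤1.25 mg/ml.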
On the technique in general: Agar diffusion results depend on both activity and mobility in agar.

The next experiment has as its system Candida tropicalis. As to the kind of experiment: Antifungal activity against Candida tropicalis ATCC 20336 at 50 mg/ml after 72 hrs by agar diffusion test. Conditions: for zone of inhibition at 50000 µg/mL: ATCC 20336, 72 h, read-out: DIZ. In short, it runs like this: (§3)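 Agar diffusion: yeasts grown on yeast peptone dextrose agar and fungi on potato dextrose agar. Wells are filled with […] of compound solution in DMSO at various concentrations, and the clear-zone diameter is measured. Bracketed values give the lowest concentration (mg/ml) that produces a zone >11 mm. A first screen is run at 50 mg/ml.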

Experiment [2] relates to Mycobacterium tuberculosis. As to the kind of experiment: Antimycobacterial activity against Mycobacterium tuberculosis H37Rv after 45 days. In short, it runs like this:
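Canetti proportion method. Compound in DMSO is added to Löwenstein–Jensen egg medium before coagulation (30 min, 85 °C), tested at three levels plus a lower one where needed. Tubes are inoculated with H37Rv at 10⁵ cells/ml and incubated 45 days at 37 °C. Colony counts versus drug-free control give percentage inhibition.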

A further experiment concerns Priestia megaterium. As to the kind of experiment: Antibacterial activity against Bacillus megaterium NRRL 1353895 at 50 mg/ml after 24 hrs by agar diffusion test. Conditions: for zone of inhibition at 50000 µg/mL: NRRL 1353895, 24 h, read-out: DIZ. The method in brief:
as §2

The subject of the next experiment is Acinetobacter johnsonii. Kind of experiment: Antibacterial activity against Acinetobacter johnsonii ATCC 17909 at 50 mg/ml after 24 hrs by agar diffusion test. Conditions: for zone of inhibition at 50000 µg/mL: ATCC 17909, 24 h, read-out: DIZ. The method in brief: as §2
The subject of another experiment is Penicillium chrysogenum. Kind of experiment: Antifungal activity against Penicillium chrysogenum CECT 2802 at 50 mg/ml after 72 hrs by agar diffusion test. Conditions: for zone of inhibition at 50000 µg/mL: CECT 2802, 72 h, read-out: DIZ. In short, it runs like this: as §3
Another experiment has as its system Saccharomyces cerevisiae. As to the kind of experiment: Antifungal activity against Saccharomyces cerevisiae ATCC 9763 at 50 mg/ml after 72 hrs by agar diffusion test. Conditions: for zone of inhibition at 50000 µg/mL: ATCC 9763, 72 h, read-out: DIZ. In short, it runs like this:
as §3

Another experiment relates to Escherichia coli. Kind of experiment: Antibacterial activity against Escherichia coli ATCC 8739 at 50 mg/ml after 24 hrs by agar diffusion test. Conditions: for zone of inhibition at 50000 µg/mL: ATCC 8739, 24 h, read-out: DIZ. The method in brief: as §2
The subject of another experiment is Bacillus subtilis. As to the kind of experiment: Antibacterial activity against Bacillus subtilis ATCC 6633 at 50 mg/ml after 24 hrs by agar diffusion test. The settings on record: for zone of inhibition at 50000 µg/mL: ATCC 6633, 24 h, read-out: DIZ. The method in brief:
as §2

In another experiment the test system is Bacillus mycoides. As to the kind of experiment: Antibacterial activity against Bacillus mycoides DSMZ 274 at 50 mg/ml after 24 hrs by agar diffusion test. Conditions: for zone of inhibition at 50000 µg/mL: DSMZ 274, 24 h, read-out: DIZ. The method in brief:
as §2

The test system of another experiment is Bacillus. Kind of experiment: Antibacterial activity against Bacillus idosus B 241 at 50 mg/ml after 24 hrs by agar diffusion test. Conditions: for zone of inhibition at 50000 µg/mL: B 241, 24 h, read-out: DIZ. In short, it runs like this:
as §2

A further experiment deals with Staphylococcus aureus. Kind of experiment: Antibacterial activity against Staphylococcus aureus NRRL B 313 at 50 mg/ml after 24 hrs by agar diffusion test. Conditions: for zone of inhibition at 50000 µg/mL: NRRL B 313, 24 h, read-out: DIZ. The method in brief:
as §1

Experiment [3] deals with Micrococcus luteus. As to the kind of experiment: Antibacterial activity against Micrococcus luteus ATCC 9631 at 50 mg/ml after 24 hrs by agar diffusion test. The settings on record: for zone of inhibition at 50000 µg/mL: ATCC 9631, 24 h, read-out: DIZ. The method in brief:
as §2

By MIC is commonly meant the smallest concentration in the dilution series that meets the test's criterion for growth inhibition. Higher therefore signals weaker potency. For `CC[C@@H]1COc2cc3ccccc3c(=O)n21`, the zone of inhibition at 50000 µg/mL in the experiment on Micrococcus luteus [1] amounted to 13 mm; in the experiment with Bacillus cereus it was 18 mm; in the experiment with Candida tropicalis, 20 mm; with Priestia megaterium, 13 mm; with Acinetobacter johnsonii, 10 mm; with Penicillium chrysogenum, 35 mm. Further, the zone of inhibition at 50000 µg/mL in the experiment with Saccharomyces cerevisiae stood at 11 mm; with Escherichia coli it was 0 mm; in the experiment with Bacillus mycoides it was 15 mm; in the experiment with Bacillus, 15 mm; in the experiment with Staphylococcus aureus, 12 mm; with Micrococcus luteus [3] it was 15 mm. Also, the MIC in [2] came to 23.2 µM (≈ 5 µg/mL). The “diameter of the inhibition zone (DIZ)” value in the experiment with Bacillus subtilis is “inactive”.
As for `CC[C@H](CO)NCc1ccccc1OC`, the zone of inhibition at 50000 µg/mL in the experiment on Bacillus cereus was determined as 13 mm; in the experiment with Priestia megaterium, 11 mm; in the experiment on Acinetobacter johnsonii, 10 mm; in the experiment with Saccharomyces cerevisiae, 16 mm; with Bacillus subtilis, 10 mm; with Bacillus mycoides, 11 mm. Also, the results for the zone of inhibition at 50000 µg/mL in the experiment with Bacillus, in the experiment with Staphylococcus aureus and in the experiment with Micrococcus luteus [3] were 15 mm, 10 mm and 11 mm, respectively. For the same compound, the “diameter of the inhibition zone (DIZ)” value in the experiment on Candida tropicalis, in the experiment with Penicillium chrysogenum and in the experiment on Escherichia coli was “inactive” in each case. The MIC in experiment [2] was above 23.9 µM.
As to `CC[C@H](CO)NCc1ccc(-c2ccccc2)cc1`, the zone of inhibition at 50000 µg/mL in the experiment on Micrococcus luteus [1] was found to be 17 mm; with Bacillus cereus it was 15 mm; with Candida tropicalis, 18 mm; in the experiment with Priestia megaterium, 19 mm; in the experiment with Acinetobacter johnsonii it was 20 mm; with Penicillium chrysogenum, 40 mm. Besides, the zone of inhibition at 50000 µg/mL in the experiment with Saccharomyces cerevisiae was 18 mm; in the experiment with Escherichia coli, 28 mm; with Bacillus subtilis, 18 mm; in the experiment with Bacillus mycoides it was 18 mm; with Bacillus it was 18 mm; with Staphylococcus aureus, 20 mm. In addition, the zone of inhibition at 50000 µg/mL with Micrococcus luteus [3] worked out at 17 mm. In addition, the MIC in [2] is above 19.6 µM.
On to `CC[C@H](CO)NCc1ccc(-n2ccnc2)cc1`, for which the zone of inhibition at 50000 µg/mL with Micrococcus luteus [1] is 18 mm; in the experiment on Bacillus cereus it was 13 mm; with Acinetobacter johnsonii, 18 mm; with Penicillium chrysogenum, 12 mm; in the experiment on Bacillus subtilis it was 12 mm; in the experiment with Bacillus mycoides it was 18 mm. Also, the zone of inhibition at 50000 µg/mL in the experiment on Bacillus, with Staphylococcus aureus and in the experiment on Micrococcus luteus [3] was 16 mm throughout. In addition, the “diameter of the inhibition zone (DIZ)” value in the experiment on Candida tropicalis, in the experiment on Priestia megaterium, in the experiment on Saccharomyces cerevisiae and in the experiment on Escherichia coli was “inactive” throughout. The MIC in experiment [2] was 20.4 µM (≈ 5 µg/mL).
On to `CC[C@H](CO)N(Cc1cc2c(cc1Cl)OCO2)Cc1cc2c(cc1Cl)OCO2`, for which the zone of inhibition at 50000 µg/mL in the experiment with Micrococcus luteus [1] and in the experiment with Priestia megaterium was 10 mm in each case. Also, the “diameter of the inhibition zone (DIZ)” value with Bacillus cereus, with Candida tropicalis, in the experiment with Acinetobacter johnsonii, in the experiment on Penicillium chrysogenum, in the experiment with Saccharomyces cerevisiae and with Escherichia coli was “inactive” in each case. Further, the “diameter of the inhibition zone (DIZ)” value with Bacillus subtilis, in the experiment on Bacillus mycoides, in the experiment on Bacillus and in the experiment with Staphylococcus aureus was “inactive” each time. The MIC in experiment [2] is above 11.7 µM.
`CC[C@H](CO)N1C(=O)c2cccc3c(Br)ccc(c23)C1=O`: the “diameter of the inhibition zone (DIZ)” value in the experiment with Candida tropicalis, in the experiment on Priestia megaterium, in the experiment on Acinetobacter johnsonii, in the experiment with Penicillium chrysogenum, in the experiment with Saccharomyces cerevisiae and in the experiment with Bacillus subtilis was “inactive” in each case. In addition, the “diameter of the inhibition zone (DIZ)” value in the experiment with Bacillus mycoides, with Bacillus, in the experiment on Staphylococcus aureus and in the experiment on Micrococcus luteus [3] was “inactive” in each case. For the same compound, the MIC in experiment [2] is above 14.4 µM.
For the compound `CC[C@H](CO)NCc1ccnc2ccccc12`, the zone of inhibition at 50000 µg/mL in the experiment on Micrococcus luteus [1] amounted to 13 mm; in the experiment with Bacillus cereus it was 13 mm; with Priestia megaterium, 11 mm; in the experiment on Acinetobacter johnsonii, 13 mm; with Penicillium chrysogenum, 20 mm; with Escherichia coli, 20 mm. Also, the zone of inhibition at 50000 µg/mL in the experiment on Bacillus subtilis is 10 mm; with Bacillus mycoides, 16 mm; in the experiment on Bacillus it was 12 mm; with Staphylococcus aureus, 14 mm; with Micrococcus luteus [3], 10 mm. Also, in experiment [2], 21.7 µM (≈ 5 µg/mL) was the least that counted as inhibitory (MIC).
As to `CC[C@H](CO)NC(=O)c1ccccc1Br`, the “diameter of the inhibition zone (DIZ)” value in the experiment with Micrococcus luteus [1], in the experiment on Bacillus cereus, in the experiment on Candida tropicalis, with Priestia megaterium, with Acinetobacter johnsonii and in the experiment with Penicillium chrysogenum was “inactive” throughout. Further, the “diameter of the inhibition zone (DIZ)” value in the experiment with Saccharomyces cerevisiae, in the experiment with Bacillus subtilis, with Bacillus mycoides, with Bacillus, with Staphylococcus aureus and in the experiment on Micrococcus luteus [3] was “inactive” in each case. The compound further displayed an MIC in experiment [2] above 18.4 µM.
On to `CC[C@H](CO)NS(=O)(=O)c1ccc(NC(C)=O)cc1`, for which the “diameter of the inhibition zone (DIZ)” value in the experiment on Micrococcus luteus [1], in the experiment on Bacillus cereus, in the experiment on Candida tropicalis, in the experiment on Priestia megaterium, in the experiment on Acinetobacter johnsonii and in the experiment on Saccharomyces cerevisiae was “inactive” each time. Besides, the “diameter of the inhibition zone (DIZ)” value in the experiment with Escherichia coli, in the experiment on Bacillus subtilis, in the experiment on Bacillus mycoides, in the experiment on Bacillus, in the experiment on Staphylococcus aureus and in the experiment with Micrococcus luteus [3] was “inactive” each time. For the same compound, in experiment [2], the MIC is above 17.5 µM.
As to `CC[C@H](CO)NC(=S)Nc1ccccc1`, the zone of inhibition at 50000 µg/mL with Micrococcus luteus [1] stood at 12 mm; in the experiment with Bacillus cereus, 14 mm; with Candida tropicalis, 16 mm; with Priestia megaterium, 13 mm; with Acinetobacter johnsonii, 12 mm; with Saccharomyces cerevisiae, 15 mm. For the same compound, the figures for the zone of inhibition at 50000 µg/mL in the experiment with Escherichia coli, in the experiment with Bacillus mycoides and in the experiment with Micrococcus luteus [3] were 16 mm, 12 mm and 12 mm, respectively. In [2], this compound had an MIC above 22.3 µM. For the same compound, the “diameter of the inhibition zone (DIZ)” value with Bacillus subtilis, with Bacillus and with Staphylococcus aureus was “inactive” in each case.
